Source: ChEMBL document CHEMBL1154006, “Optimisation of a series of potent, selective and orally bioavailable GlyT1 inhibitors” (Bioorg Med Chem Lett, 2009)

What was measured:
[1] = molecular target: T1, Sodium- and chloride-dependent glycine transporter 1 (Homo sapiens, UniProt P48067); test: Inhibition of [3H]glycine uptake at human glycine transporter 1 expressed in human JAR cells after 3 hrs by scintillation counting; assay type: cell-based
T1 sequence (P48067 whole entry): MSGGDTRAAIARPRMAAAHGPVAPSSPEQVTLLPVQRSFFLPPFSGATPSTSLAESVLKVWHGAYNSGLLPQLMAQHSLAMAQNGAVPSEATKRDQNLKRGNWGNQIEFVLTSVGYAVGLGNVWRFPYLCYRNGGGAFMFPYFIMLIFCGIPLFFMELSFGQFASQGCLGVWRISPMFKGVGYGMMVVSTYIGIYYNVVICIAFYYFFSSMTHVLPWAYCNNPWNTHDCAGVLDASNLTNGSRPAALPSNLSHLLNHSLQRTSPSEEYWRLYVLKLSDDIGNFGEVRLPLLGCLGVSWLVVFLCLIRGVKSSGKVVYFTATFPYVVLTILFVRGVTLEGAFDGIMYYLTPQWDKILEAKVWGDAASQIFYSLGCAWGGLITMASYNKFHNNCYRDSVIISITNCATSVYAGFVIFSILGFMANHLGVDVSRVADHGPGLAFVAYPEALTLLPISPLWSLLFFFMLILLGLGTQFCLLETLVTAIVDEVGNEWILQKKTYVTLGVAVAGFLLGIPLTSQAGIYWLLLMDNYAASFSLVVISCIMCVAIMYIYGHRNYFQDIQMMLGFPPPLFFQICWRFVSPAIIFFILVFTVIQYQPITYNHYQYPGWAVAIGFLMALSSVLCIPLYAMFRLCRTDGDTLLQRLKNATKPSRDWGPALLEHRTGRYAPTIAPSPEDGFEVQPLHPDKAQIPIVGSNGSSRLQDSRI

[2] = Metabolic stability in rat liver microsomes assessed as parent compound turnover at 1 uM after 15 mins; assay type: ADME, Microsome; conditions: read-out: Stability
In short: (§1)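 Test compounds at 1 μM incubated at 37 °C for 15 min with liver microsomes (rat, dog or human) at 0.5 mg/ml protein. Cosolvent was 0.99% MeCN + 0.01% DMSO. Read-out is % turnover of parent.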

[3] = Metabolic stability in dog liver microsomes assessed as parent compound turnover at 1 uM after 15 mins; assay type: ADME, Canis lupus familiaris, Microsome; conditions: read-out: Stability; in short: as §1
[4] = Metabolic stability in human liver microsomes assessed as parent compound turnover at 1 uM after 15 mins; assay type: ADME, Microsome; conditions: read-out: Stability; in short: as §1
Mus musculus = test: Ex vivo occupancy of glycine transporter 1 in po dosed mouse; assay type: functional
[5] = Bioavailability in Sprague-Dawley rat at 0.1 mg/kg, iv and 1 mg/kg, po; assay type: ADME, organism-based; conditions: in vivo
In short: (§2)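 Six male Sprague-Dawley rats were used. Three received 0.1 mg/kg i.v. and three received 1 mg/kg p.o.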

[6] = Half life in Sprague-Dawley rat at 0.1 mg/kg, iv and 1 mg/kg, po; assay type: ADME, organism-based; conditions: in vivo; in short: as §2
[7] = molecular target: T2, Sodium- and chloride-dependent glycine transporter 2 (Homo sapiens, UniProt Q9Y345); test: Inhibition of human glycine transporter 2
T2 sequence (Q9Y345 whole entry): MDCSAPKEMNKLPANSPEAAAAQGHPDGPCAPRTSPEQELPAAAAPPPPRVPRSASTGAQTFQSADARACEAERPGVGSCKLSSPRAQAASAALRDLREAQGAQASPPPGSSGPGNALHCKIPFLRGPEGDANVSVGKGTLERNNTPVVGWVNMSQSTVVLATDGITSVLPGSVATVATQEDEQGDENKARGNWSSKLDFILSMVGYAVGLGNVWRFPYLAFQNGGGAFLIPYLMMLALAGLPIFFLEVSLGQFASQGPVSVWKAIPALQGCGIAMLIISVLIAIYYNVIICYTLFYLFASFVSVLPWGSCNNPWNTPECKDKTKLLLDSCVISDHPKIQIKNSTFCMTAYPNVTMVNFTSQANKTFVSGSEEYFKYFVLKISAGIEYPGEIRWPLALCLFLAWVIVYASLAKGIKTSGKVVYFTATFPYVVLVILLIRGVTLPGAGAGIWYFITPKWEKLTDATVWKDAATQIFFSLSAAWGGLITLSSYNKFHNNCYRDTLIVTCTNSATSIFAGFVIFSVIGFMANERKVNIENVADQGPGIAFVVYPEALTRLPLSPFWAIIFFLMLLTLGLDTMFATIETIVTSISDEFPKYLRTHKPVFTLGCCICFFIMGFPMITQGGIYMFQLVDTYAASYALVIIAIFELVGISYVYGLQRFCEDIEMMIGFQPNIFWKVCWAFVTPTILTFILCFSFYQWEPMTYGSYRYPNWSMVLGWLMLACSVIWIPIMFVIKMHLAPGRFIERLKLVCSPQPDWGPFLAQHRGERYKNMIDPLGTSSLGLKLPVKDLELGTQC

[8] = molecular target: T3, Sodium- and chloride-dependent glycine transporter 1 (Homo sapiens) (UniProt P48067); test: Inhibition of [3H]glycine uptake at human glycine transporter 1 expressed in human JAR cells at 3 uM after 3 hrs by scintillation counting; assay type: cell-based
T3 sequence (whole entry): T1 sequence (P48067 whole entry)

[9] = Clearance in Sprague-Dawley rat at 0.1 mg/kg, iv and 1 mg/kg, po; assay type: ADME, organism-based; conditions: in vivo; in short: as §2
[10] = Volume of distribution in Sprague-Dawley rat at 0.1 mg/kg, iv and 1 mg/kg, po; assay type: ADME, organism-based; conditions: in vivo; in short: as §2
[11] = Plasma clearance in Sprague-Dawley rat at 0.1 mg/kg, iv and 1 mg/kg, po; assay type: ADME, organism-based; in short: as §2
Rattus norvegicus = test: In vivo occupancy of glycine transporter 1 in rat; assay type: functional
[12] = Volume of distribution at steady state in Sprague-Dawley rat at 0.1 mg/kg, iv and 1 mg/kg, po; assay type: ADME, organism-based; conditions: in vivo, read-out: Vdss; in short: as §2

| IC50 [1] [nM] | metabolised at 0.25 h, 1 µM [2] [%] | metabolised at 0.25 h, 1 µM [3] [%] | metabolised at 0.25 h, 1 µM [4] [%] | Compound | other results |
| --- | --- | --- | --- | --- | --- |
| 0.65 | 6 | 17 | 20 | Cn1cc(S(=O)(=O)N2CCC(CNC(=O)c3ccc(Cl)cc3Cl)(c3ncccc3F)CC2)nn1 | Occ50 (Mus musculus): 7.5 mg/kg; bioavailability [5]: 3%; half-life [6]: 0.3 h; IC50 [7]: > 10000 nM |
| – | – | – | – | O=C(NCC1(c2ncccc2F)CCN(S(=O)(=O)c2ccccc2)CC1)c1ccc(Cl)cc1Cl | inhibition [8]: 38% |
| 0.32 | 88 | 34 | 43 | Cn1cc(S(=O)(=O)N2CCC(CNC(=O)c3ccc(Cl)cc3Cl)(CC3CC3)CC2)nn1 | Occ50 (Mus musculus): <1 mg/kg; bioavailability [5]: 27%; half-life [6]: 1.1 h; clearance [9]: 39 mL/min/kg; Vd [10]: 2.2 L/kg; IC50 [7]: > 10000 nM |
| 28.2 | – | – | – | CCn1cc(S(=O)(=O)N2CCC(CNC(=O)c3ccc(Cl)cc3Cl)(CC3CC3)CC2)nn1 | – |
| 2 | 78 | 20 | 21 | O=C(NCC1(c2ncccc2F)CCN(S(=O)(=O)CC2CC2)CC1)c1ccc(Cl)cc1Cl | – |
| 1.74 | 30 | 21 | – | Cn1cnc(S(=O)(=O)N2CCC(CNC(=O)c3ccc(Cl)cc3Cl)(c3ncccc3F)CC2)c1 | IC50 [7]: > 10000 nM |
| – | – | – | – | Cc1nc(S(=O)(=O)N2CCC(CNC(=O)c3ccc(Cl)cc3Cl)(c3ncccc3F)CC2)cn1C | inhibition [8]: 31% |
| 0.31 | 15 | 5 | 22 | Cn1cc(S(=O)(=O)N2CC(CNC(=O)c3ccc(Cl)cc3Cl)(c3ncccc3F)C2)nn1 | – |
| – | – | – | – | O=C(NCC1(c2ncccc2F)CCN(S(=O)(=O)Cc2ccccc2)CC1)c1ccc(Cl)cc1Cl | inhibition [8]: 33% |
| 10.3 | 5 | 38 | 10 | Cn1cc(S(=O)(=O)N2CCC(CNC(=O)c3ccc(Cl)cc3Cl)(CC3CC3)CC2)cn1 | IC50 [7]: > 10000 nM |
| 5.43 | 55 | 24 | 42 | Cn1cc(S(=O)(=O)N2CCC(CNC(=O)c3ccc(Cl)cc3Cl)(c3ncccc3F)CC2)cn1 | IC50 [7]: > 10000 nM |
| 314 | – | – | – | Cn1ncnc1S(=O)(=O)N1CCC(CNC(=O)c2ccc(Cl)cc2Cl)(CC2CC2)CC1 | – |
| 502 | – | – | – | O=C(NCC1(CC2CC2)CCN(S(=O)(=O)c2cn(CC(F)(F)F)nn2)CC1)c1ccc(Cl)cc1Cl | – |
| 3.62 | 17 | 70 | 21 | Cn1cc(S(=O)(=O)N2CC(CNC(=O)c3ccc(Cl)cc3Cl)(CC3CC3)C2)cn1 | Occ50 (Mus musculus): 3.8 mg/kg; bioavailability [5]: 48%; clearance [11]: 46 mL/min/kg; half-life [6]: 2.4 h; IC50 [7]: > 10000 nM |
| 125 | 98 | 72 | – | O=C(NCC1(c2ncccc2F)CCN(S(=O)(=O)c2cccs2)CC1)c1ccc(Cl)cc1Cl | – |
| 124 | – | – | – | Cn1cnnc1S(=O)(=O)N1CCC(CNC(=O)c2ccc(Cl)cc2Cl)(CC2CC2)CC1 | – |
| 4.33 | 73 | 25 | 23 | CCCS(=O)(=O)N1CCC(CNC(=O)c2ccc(Cl)cc2Cl)(c2ncccc2F)CC1 | – |
| 132 | – | – | – | Cn1ncc(S(=O)(=O)N2CC(CNC(=O)c3ccc(Cl)cc3Cl)(CC3CC3)C2)n1 | – |
| 2.58 | 65 | 44 | 45 | CCn1cc(S(=O)(=O)N2CC(CNC(=O)c3ccc(Cl)cc3Cl)(CC3CC3)C2)nn1 | – |
| 5.44 | 10 | – | 28 | Cn1cc(S(=O)(=O)[C@H]2CC[C@](CNC(=O)c3ccc(Cl)cc3Cl)(CC3CC3)CC2)nn1 | bioavailability [5]: 105%; clearance [11]: 34 mL/min/kg; half-life [6]: 1.1 h; Occ50 (Rattus norvegicus): 3.4 mg/kg; Vd [12]: 2.6 L/kg |
| 0.1 | 88 | 24 | 32 | Cn1cc(S(=O)(=O)N2CC(CNC(=O)c3ccc(Cl)cc3Cl)(CC3CC3)C2)nn1 | – |
| – | – | – | – | O=C(NCC1(c2ncccc2F)CCN(S(=O)(=O)c2ccc(Cl)s2)CC1)c1ccc(Cl)cc1Cl | inhibition [8]: 20% |
| 1.89 | 23 | – | 28 | Cn1cc(S(=O)(=O)[C@H]2CC[C@@](CNC(=O)c3ccc(Cl)cc3Cl)(CC3CC3)CC2)nn1 | bioavailability [5]: 59%; clearance [11]: 16 mL/min/kg; half-life [6]: 1.8 h; Occ50 (Rattus norvegicus): 2.2 mg/kg; Vd [12]: 2.3 L/kg |
| 2.95 | 56 | < 5 | 25 | Cn1cc(S(=O)(=O)N2CC(CNC(=O)c3ccc(Cl)cc3Cl)(c3ncccc3F)C2)cn1 | – |
| – | – | – | – | Cn1cnc(S(=O)(=O)N2CCC(CNC(=O)c3ccc(Cl)cc3Cl)(CC3CC3)CC2)n1 | inhibition [8]: 13% |
| 871 | – | – | – | O=C(NCC1(CC2CC2)CN(S(=O)(=O)c2c[nH]nn2)C1)c1ccc(Cl)cc1Cl | – |
| 185 | – | – | – | Cn1nncc1S(=O)(=O)N1CC(CNC(=O)c2ccc(Cl)cc2Cl)(CC2CC2)C1 | – |

| Compound | IC50 [1] [nM] | metabolised at 0.25 h, 1 µM [2] [%] | metabolised at 0.25 h, 1 µM [3] [%] | metabolised at 0.25 h, 1 µM [4] [%] | other results |
| --- | --- | --- | --- | --- | --- |
| O=C(NCC1(c2ncccc2F)CCN(S(=O)(=O)c2cccnc2)CC1)c1ccc(Cl)cc1Cl | 11.6 | 99 | 96 | 99 | – |
